Test results as given in ChEMBL document CHEMBL1777800, “Novel diarylheptanoids as inhibitors of TNF-α production” (Bioorg Med Chem Lett, 2011).
Activity calls are given as the source filed them. The rule behind the calls is not given here.

Tests used:
[1] = tested on: Blood; experiment: Antiinflammatory activity in human whole blood assessed as inhibition of LPS-induced TNFalpha production at 10 uM treated for 30 mins followed by 5 hrs LPS challenge by ELISA-based WBCCS assay; assay type: functional
How it was run: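 Human whole blood cells exposed to compound 30 min, then LPS-stimulated; supernatants collected after 5 h and TNF-α determined by ELISA; expressed as percent inhibition.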

[2] = tested on: PBMC; experiment: Antiinflammatory activity in human PBMC assessed as inhibition of LPS-induced TNFalpha production treated for 30 mins followed by 5 hrs LPS challenge by ELISA assay; assay type: functional, cell-based
How it was run: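 Human PBMC pre-treated with compound (0.03–100 µM) for 30 min, then LPS-stimulated 5 h; TNF-α measured. Controls: DMSO vehicle with LPS, unstimulated cells, rolipram standard. Mean ± S.E.M. of three experiments; IC50 from concentration–response.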

[3] = tested on: PBMC; experiment: Cytotoxicity against human PBMC by MTS assay; assay type: cell-based
How it was run: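 Viability of human PBMC determined by MTS across the concentrations tested in the LPS-stimulated TNF-α assay.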

[4] = tested on: Mus musculus; experiment: Antiinflammatory activity in BALB/c mouse assessed as inhibition of LPS-induced TNFalpha production in plasma at 100 mg/kg, po by ELISA; assay type: functional
How it was run: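 BALB/c mice dosed orally, vehicle 0.5% carboxymethylcellulose, rolipram as standard; LPS given 1 h later. Blood drawn 1.5 h after LPS; plasma TNF-α quantified by ELISA.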

O=C(CC(O)CCc1cccnc1)/C(=C\CCc1cccnc1)Cc1ccc(Cl)cc1 (stereo not drawn)
inhibition at 10 µM [1]: 32%

COc1ccc(CCC(=O)/C=C/CCc2cccnc2)c(OC)c1
inhibition at 10 µM [1]: 56%
inhibition [2]: Dose-dependent effect
IC50 ([2]; read-out: IC50): 2 µM
IC50 [3]: 38 µM
inhibition in vivo at 100 mg/kg [4]: 79%

O=C(CCc1ccccc1)CC(O)CCc1cccnc1 (stereo not drawn)
inhibition at 10 µM [1]: 3%

COc1ccc(COc2ccc(CCC(=O)/C=C/CCc3cccnc3)cc2OC)cc1
inhibition at 10 µM [1]: 40%
IC50 ([2]; read-out: IC50): 24.1 µM
IC50 [3]: > 100 µM
inhibition in vivo at 100 mg/kg [4]: 75%

Cc1cccc(CCC(=O)CC(O)CCc2cccnc2)c1 (stereo not drawn)
inhibition at 10 µM [1]: 11%

COc1cc(/C=C/C(=O)CC(=O)/C=C/c2ccc(O)c(OC)c2)ccc1O [CURCUMIN]
IC50 [2]: 2.71 µM
inhibition [4]: inactive

COc1cccc(CCC(=O)/C=C/CCc2cccnc2)c1OC
inhibition at 10 µM [1]: 33%

COc1cc(CCC(=O)CC(O)CCc2cccnc2)cc(OC)c1OC (stereo not drawn)
inhibition at 10 µM [1]: 12%

Cc1cccc(CCC(=O)/C=C/CCc2cccnc2)c1
inhibition at 10 µM [1]: 25%

CN(C)c1ccc(CCC(=O)/C=C/CCc2cccnc2)cc1
inhibition at 10 µM [1]: 32%

COc1ccc(OC)c(CCC(=O)CC(O)CCc2cccnc2)c1 (stereo not drawn)
inhibition at 10 µM [1]: 0%

N#Cc1ccc(CCC(=O)/C=C/CCc2cccnc2)cc1
inhibition at 10 µM [1]: 9%

O=C(CCc1ccc(F)cc1)CC(O)CCc1cccnc1 (stereo not drawn)
inhibition at 10 µM [1]: 34%

O=C(CCc1ccc(Cl)cc1)CC(O)CCc1cccnc1 (stereo not drawn)
inhibition at 10 µM [1]: 16%

N#Cc1ccc(CCC(=O)CC(O)CCc2cccnc2)cc1 (stereo not drawn)
inhibition at 10 µM [1]: 35%

O=C(/C=C/CCc1cccnc1)CCc1ccccc1
inhibition at 10 µM [1]: 0%

COc1ccc(COc2cc(CCC(=O)CC(O)CCc3cccnc3)ccc2OC)cc1 (stereo not drawn)
inhibition at 10 µM [1]: 44%
IC50 ([2]; read-out: IC50): 5.7 µM
IC50 [3]: > 100 µM
inhibition in vivo at 100 mg/kg [4]: 71%

COc1ccc(COc2cc(CCC(=O)/C=C/CCc3cccnc3)ccc2OC)cc1
inhibition at 10 µM [1]: 19%

O=C(/C=C/CCc1cccnc1)CCc1ccc(F)cc1
inhibition at 10 µM [1]: 35%

O=C(CCc1ccc2c(c1)OCO2)CC(O)CCc1cccnc1 (stereo not drawn)
inhibition at 10 µM [1]: 41%

COc1ccc(CCC(=O)CC(O)CCc2cccnc2)cc1OC (stereo not drawn)
inhibition at 10 µM [1]: 18%

COc1ccc(OC)c(CCC(=O)/C=C/CCc2cccnc2)c1
inhibition at 10 µM [1]: 0%

COc1cc(CCC(=O)/C=C/CCc2cccnc2)cc(OC)c1OC
inhibition at 10 µM [1]: 23%

COc1ccc(CCC(=O)CC(O)CCc2cccnc2)c(OC)c1 (stereo not drawn)
inhibition at 10 µM [1]: 22%

COc1ccc(CCC(=O)/C=C/CCc2cccnc2)cc1OC
inhibition at 10 µM [1]: 56%
inhibition [2]: Dose-dependent effect
IC50 ([2]; read-out: IC50): 2.5 µM
IC50 [3]: 80 µM
inhibition in vivo at 100 mg/kg [4]: 50%

COc1ccc(COc2ccc(CCC(=O)CC(O)CCc3cccnc3)cc2OC)cc1 (stereo not drawn)
inhibition at 10 µM [1]: 2%

CN(C)c1ccc(CCC(=O)CC(O)CCc2cccnc2)cc1 (stereo not drawn)
inhibition at 10 µM [1]: 0%

COc1cccc(CCC(=O)CC(O)CCc2cccnc2)c1OC (stereo not drawn)
inhibition at 10 µM [1]: 10%
